YB-1 expression – YB-1 expression inhibition; U2OS, qRT-PCR YB-1 vs CDIP delta delta Cp, 16 h; stronger effect = higher value; zero = DMSO, each unit about twofold; delta delta Cp (YB-1 minus CDIP) (test concentration not listed); 30,000 tested, 0.37% active;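 active means delta delta Cp rounded down to an integer at or above 3, about 3 SD of DMSO wells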;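 further: higher means less YB-1 transcript or more CDIP transcript relative to DMSO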
T cruzi HTS – inhibitors of intracellular Trypanosoma cruzi. 22,000 tested, 4.9% active. intracellular Trypanosoma cruzi in host cells, plate reader. activity score (inhibition), % at 5.01 µM. AID 651903; in the data active means activity score above about 55%;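 further: parasites and compound incubated about four days before reading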
INS-1E ATP HTS – INS-1E beta cell protection from cytokine death; AID 488910; protection from cytokine-induced ATP loss, % at 10 µM; 20,000 tested, 0.1% active; INS-1E cytokine-induced death, ATP luminescence, 48 h; normalised: neutral wells 0, positive control 100;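 active means mean replicate protection from cytokine-induced ATP loss at least 50% and at least 75% of replicates each reaching 50%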
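Assay system – rat INS-1E insulinoma cell line · Quantity – 8000 cells per well · Buffer or medium – RPMI without phenol red, 5% FBS · Schedule – 48 h co-treatment, 10 min post-lysis read · Technique – luminescent ATP assay (CellTiter-Glo)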
Of the large screens only hits and unclear results are named; the others gave an inactive call. The entries come from a sample that favours hits as a whole.

C[C@@H]1CN([C@@H](C)CO)C(=O)Cc2cc(NS(=O)(=O)c3cccs3)ccc2O[C@@H]1CN(C)Cc1ccc(C(=O)Nc2ccccc2N)cc1	T cruzi HTS 62
Cc1ccc(S(=O)(=O)N(C)C[C@@H]2Oc3ccc(NC(=O)Nc4ccc(C(F)(F)F)cc4)cc3CC(=O)N([C@H](C)CO)C[C@@H]2C)cc1	T cruzi HTS inconclusive
O=C(N/N=C/c1cc(O)ccc1O)c1ccccc1O	none
C[C@@H]1CN([C@@H](C)CO)C(=O)Cc2cc(NC(=O)Nc3ccc(C(F)(F)F)cc3)ccc2O[C@@H]1CN(C)Cc1ccc(Oc2ccccc2)cc1	T cruzi HTS 74
Cc1cc(C(=O)Nc2cccc3c2O[C@@H](CN(C)S(=O)(=O)c2cn(C)cn2)[C@H](C)CN([C@@H](C)CO)C3=O)n(C)n1	none
C[C@@H]1CCCCO[C@@H](CN(C)Cc2ccccc2)[C@@H](C)CN([C@H](C)CO)C(=O)c2cc(NC(=O)Nc3ccc(C(F)(F)F)cc3)ccc2O1	T cruzi HTS 71
C[C@@H]1CN([C@H](C)CO)C(=O)Cc2cc(NC(=O)Nc3ccc(F)cc3)ccc2O[C@H]1CN(C)CC1CCCCC1	T cruzi HTS 60
CNC(=O)c1cnc2cc(Cl)ccc2c1OC	none (no result: T cruzi HTS, INS-1E ATP HTS)
CC1(C)CCc2cc(C3SCCS3)ccc2O1	none (no result: T cruzi HTS, INS-1E ATP HTS)
COc1cc(CCc2cc(OC)c(C)cc2OC)c(OC)cc1C	none (no result: T cruzi HTS, INS-1E ATP HTS)
C[C@H]1CN([C@@H](C)CO)C(=O)Cc2cc(NC(=O)Nc3ccc(F)cc3)ccc2O[C@H]1CN(C)Cc1ccc(C(=O)Nc2ccccc2N)cc1	T cruzi HTS 56
C[C@H](CO)N1C[C@H](C)[C@@H](CN(C)Cc2ccc(C(=O)Nc3ccccc3N)cc2)Oc2c(NC(=O)c3cnccn3)cccc2C1=O	T cruzi HTS 75
C[C@@H]1CN([C@@H](C)CO)C(=O)Cc2cc(NC(=O)Nc3ccccc3)ccc2O[C@@H]1CN(C)CC1CCCCC1	none
C[C@@H]1CN([C@H](C)CO)C(=O)Cc2cc(NS(=O)(=O)c3cccs3)ccc2O[C@@H]1CN(C)Cc1ccc(C(=O)Nc2ccccc2N)cc1	none
C[C@@H]1CN([C@H](C)CO)C(=O)c2cc(NC(=O)Nc3ccc(F)cc3)ccc2O[C@@H]1CN(C)S(=O)(=O)c1ccc(Cl)cc1	none
Cc1ccc(S(=O)(=O)Nc2ccc3c(c2)C(=O)N([C@H](C)CO)C[C@@H](C)[C@H](CN(C)Cc2ccc(Cl)c(Cl)c2)O3)cc1	none
C[C@@H]1CCCCO[C@@H](CN(C)C(=O)Nc2ccc(F)cc2)[C@@H](C)CN([C@H](C)CO)C(=O)c2cc(NC(=O)Nc3ccccc3)ccc2O1	none
COc1ccc(NC(=O)Nc2ccc3c(c2)C(=O)N([C@H](C)CO)C[C@H](C)[C@H](CN(C)Cc2ccncc2)OCCCC[C@@H](C)O3)cc1	none
Cc1noc(C)c1NC(=O)Nc1ccc2c(c1)C(=O)N([C@H](C)CO)C[C@H](C)[C@@H](CN(C)Cc1ccc(Cl)c(Cl)c1)OCCCC[C@@H](C)O2	YB-1 expression 6.1
Cc1cc(C(=O)Nc2cccc3c2O[C@H](CN(C)Cc2ccc(Cl)c(Cl)c2)[C@@H](C)CN([C@H](C)CO)C3=O)n(C)n1	none
O=C1O[C@H](c2ccccc2)[C@H](c2ccccc2)N2[C@H]1[C@@H](C(=O)N1CCN(c3ncccn3)CC1)[C@]1(C(=O)Nc3ccc(C#CCCO)cc31)[C@H]2c1ccc(O)cc1	none (no result: T cruzi HTS, INS-1E ATP HTS)
C[C@@H]1CN([C@H](C)CO)C(=O)Cc2cc(NC(=O)NC3CCCCC3)ccc2O[C@@H]1CN(C)C(=O)NC1CCCCC1	none
CCc1cccc(C(C)C)c1NS(=O)(=O)c1ccc(C)cc1	none (no result: T cruzi HTS, INS-1E ATP HTS)
C[C@@H]1CN([C@@H](C)CO)C(=O)CCCn2nncc2CO[C@H]1CN(C)Cc1ccc(-c2ccccc2)cc1	none (no result: INS-1E ATP HTS)
CC1CCC2(C)C(C(=O)O)=CCCC2C1(C)CCC1=CC(O)OC1=O (centres undefined)	none (no result: T cruzi HTS, INS-1E ATP HTS)
C[C@H](CO)N1C[C@H](C)[C@H](CN(C)Cc2ccc(Oc3ccccc3)cc2)Oc2ccc(NS(C)(=O)=O)cc2CC1=O	none
C[C@@H]1CN([C@H](C)CO)C(=O)Cc2cc(NC(=O)Nc3ccccc3)ccc2O[C@H]1CN(C)Cc1ccc(Oc2ccccc2)cc1	none
C[C@H](CO)N1C[C@H](C)[C@H](CN(C)Cc2ccc(Cl)c(Cl)c2)Oc2ccc(NS(=O)(=O)c3ccc(Cl)cc3)cc2C1=O	none
C[C@H](CO)N1C[C@H](C)[C@H](CN(C)Cc2ccc(C(=O)Nc3ccccc3N)cc2)Oc2ccc(NS(=O)(=O)c3cccs3)cc2C1=O	T cruzi HTS 65
C[C@H](CO)N1C[C@H](C)[C@@H](CN(C)S(=O)(=O)c2ccc(-c3ccccc3)cc2)OCc2cnnn2CCCC1=O	T cruzi HTS 80 (no result: INS-1E ATP HTS)
C[C@@H]1CN([C@H](C)CO)C(=O)CCCn2cc(nn2)CO[C@@H]1CN(C)S(=O)(=O)c1cccs1	none (no result: INS-1E ATP HTS)
CNC[C@@H]1Oc2ccc(NS(=O)(=O)c3cccs3)cc2CC(=O)N([C@H](C)CO)C[C@H]1C	none
C[C@@H]1CN([C@@H](C)CO)C(=O)c2cc(NS(=O)(=O)c3ccccc3)ccc2O[C@@H]1CN(C)Cc1ccc(Cl)c(Cl)c1	none
C[C@@H]1CN([C@@H](C)CO)C(=O)Cc2cc(NC(=O)Nc3ccc(C(F)(F)F)cc3)ccc2O[C@@H]1CN(C)S(=O)(=O)c1ccccc1	T cruzi HTS 75
C[C@@H]1CN([C@H](C)CO)C(=O)c2cc(NS(=O)(=O)c3cccs3)ccc2O[C@@H]1CN(C)Cc1ccc(C(=O)Nc2ccccc2N)cc1	T cruzi HTS 64
COc1ccc(NC(=O)Nc2ccc3c(c2)CC(=O)N([C@@H](C)CO)C[C@H](C)[C@@H](CN(C)Cc2ccc(C(=O)Nc4ccccc4N)cc2)O3)cc1	T cruzi HTS 63
O=C(O)C1=C[C@@H](c2ccccc2)C[C@@H](OCc2ccc(CO)cc2)O1	none (no result: T cruzi HTS, INS-1E ATP HTS)
C[C@@H]1CN([C@H](C)CO)C(=O)Cc2cc(NC(=O)Nc3ccc4c(c3)OCO4)ccc2O[C@H]1CN(C)CC1CCCCC1	T cruzi HTS 64
C[C@H](CO)N1C[C@H](C)[C@H](CN(C)S(=O)(=O)c2ccccc2)Oc2ccc(NC(=O)Nc3ccc(C(F)(F)F)cc3)cc2CC1=O	T cruzi HTS 77
C[C@H](CO)N1C[C@H](C)[C@H](CN(C)Cc2ccc(Cl)c(Cl)c2)Oc2ccc(NC(=O)C3CCCCC3)cc2C1=O	none
C[C@H]1CN([C@@H](C)CO)C(=O)c2cccc(NC(=O)Nc3ccccc3)c2O[C@H]1CN(C)S(=O)(=O)c1ccccc1	none
C[C@@H]1CCCCO[C@H](CN(C)Cc2ccc(Cl)c(Cl)c2)[C@@H](C)CN([C@H](C)CO)C(=O)c2cc(NC(=O)Nc3ccccc3)ccc2O1	T cruzi HTS 76
CC(C)NC(=O)N(C)C[C@H]1Oc2ccc(NC(=O)C3CCCCC3)cc2CC(=O)N([C@H](C)CO)C[C@H]1C	none
C[C@@H]1CCCCO[C@@H](CN(C)C(=O)C2CCCCC2)[C@@H](C)CN([C@H](C)CO)C(=O)c2cc(NC(=O)Nc3ccc(C(F)(F)F)cc3)ccc2O1	T cruzi HTS 77
CCOC(=O)c1cnc(N2CCOCC2)nc1N	none (no result: T cruzi HTS, INS-1E ATP HTS)
O=C(/C=C/S(=O)(=O)c1ccc(Cl)cc1)c1ccc(F)cc1	none (no result: T cruzi HTS, INS-1E ATP HTS)
CCOC(=O)c1cc(C#N)c(Sc2ccc(C)cc2)nc1C(F)(F)F	none (no result: T cruzi HTS, INS-1E ATP HTS)

Compound activity deposited in PubChem BioAssay by Broad Institute.
